Assay results as given in ChEMBL document CHEMBL3286372, “Design, synthesis and structure-activity relationship of novel semi-synthetic flavonoids as antiproliferative agents” (2014).

What was measured:
CCRF-CEM [1] = experiment: Growth inhibition of human CCRF-CEM cells at 10 uM after 48 hrs by sulforhodamine B assay relative to control; type: functional; details: read-out: GI
Method in brief: (§1)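 NCI-60 primary screen at a single dose of 10 µM with 48 h continuous exposure. Growth or viability read by sulforhodamine B protein staining and expressed as percent growth inhibition versus untreated cells.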

HCT-116 = experiment: Growth inhibition of human HCT116 cells at 10 uM after 48 hrs by sulforhodamine B assay relative to control; type: functional; details: HCT-116, 48 h, read-out: GI; method in brief: as §1
[2] = Growth inhibition of human OVCAR4 cells after 48 hrs by coulter counting analysis; type: functional; details: OVCAR-4, 48 h
Method in brief: (§2)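 Five-dose NCI-60 follow-up, 0.01–100 µM, made from DMSO stock in buffered saline (final DMSO <1%), in duplicate wells. Cells in RPMI 1640 with 10% FBS at 6×10^4 cells/ml, 37 °C, 5% CO2, 48 h. Cells diluted tenfold in saline, Coulter-counted and corrected for dilution. GI50, TGI and LC50 taken from log concentration–percent growth curves.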

A498 = experiment: Growth inhibition of human A498 cells after 48 hrs by coulter counting analysis; type: functional; details: A498, 48 h
Method in brief: (§3)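 NCI five-dose screen at 0.01-100 µM, diluted from DMSO stocks in buffered saline (final DMSO <1%). Cells at 6×10^4 cells/ml in RPMI 1640 with 10% FBS, in duplicate wells, at 37 °C under 5% CO2 for 48 h. Cells diluted tenfold in saline and Coulter-counted. GI50, TGI and LC50 taken from log concentration-growth inhibition curves.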

SN12C = experiment: Growth inhibition of human SN12C cells after 48 hrs by coulter counting analysis; type: functional; method in brief: as §2
TK-10 = experiment: Growth inhibition of human TK10 cells after 48 hrs by coulter counting analysis; type: functional; details: TK-10, 48 h
Method in brief: (§4)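 NCI five-dose screen, 0.01-100 µM, from DMSO stocks diluted in buffer saline (final DMSO <1%). Cells grown in RPMI 1640 + 10% FBS, seeded at 6×10^4 cells/ml, in duplicate wells. Exposure 48 h at 37 °C, 5% CO2. Cells diluted 10-fold in saline and counted by Coulter counter. GI50 derived from log concentration–percent growth inhibition curves. Controls carried matching PBS/saline/DMSO.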

[3] = Growth inhibition of human UO31 cells after 48 hrs by coulter counting analysis; type: functional; details: UO-31, 48 h; method in brief: as §4
PC-3 = experiment: Growth inhibition of human PC3 cells after 48 hrs by coulter counting analysis; type: functional; details: PC-3, 48 h; method in brief: as §2
DU-145 [4] = experiment: Growth inhibition of human DU145 cells after 48 hrs by coulter counting analysis; type: functional; details: DU-145, 48 h; method in brief: as §3
MDA-MB-231 = experiment: Growth inhibition of human MDA-MB-231 cells after 48 hrs by coulter counting analysis; type: functional; details: MDA-MB-231, 48 h; method in brief: as §3
[5] = Growth inhibition of human Hs 578T cells after 48 hrs by coulter counting analysis; type: functional; method in brief: as §3
T47D = experiment: Growth inhibition of human T47D cells after 48 hrs by coulter counting analysis; type: functional; method in brief: as §2
MDA-MB-468 [6] = experiment: Growth inhibition of human MDA-MB-468 cells after 48 hrs by coulter counting analysis; type: functional; details: MDA-MB-468, 48 h; method in brief: as §2
[7] = Growth inhibition of human NCI60 cells after 48 hrs by coulter counting analysis; type: functional; details: NCI60, 48 h
Method in brief: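 Five-dose screen (0.01-100 µM, DMSO-solubilized, under 1% DMSO final), cells in RPMI 1640 + 10% FBS at 6×10^4 cells/ml, duplicate wells, 37 °C, 5% CO2, 48 h. Cells then diluted tenfold in saline and counted by Coulter counter with dilution correction. Controls held buffer/saline/DMSO at matching dilutions. GI50 derived from log concentration-percent growth inhibition curves.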

[8] = molecular target: Glycogen synthase kinase-3 beta (Homo sapiens) (UniProt P49841); experiment: Inhibition of GSK-3beta (unknown origin) at 20 uM after 30 mins by scintillation counting analysis relative to control
Sequence of Glycogen synthase kinase-3 beta (Homo sapiens) (P49841 whole entry, looked up): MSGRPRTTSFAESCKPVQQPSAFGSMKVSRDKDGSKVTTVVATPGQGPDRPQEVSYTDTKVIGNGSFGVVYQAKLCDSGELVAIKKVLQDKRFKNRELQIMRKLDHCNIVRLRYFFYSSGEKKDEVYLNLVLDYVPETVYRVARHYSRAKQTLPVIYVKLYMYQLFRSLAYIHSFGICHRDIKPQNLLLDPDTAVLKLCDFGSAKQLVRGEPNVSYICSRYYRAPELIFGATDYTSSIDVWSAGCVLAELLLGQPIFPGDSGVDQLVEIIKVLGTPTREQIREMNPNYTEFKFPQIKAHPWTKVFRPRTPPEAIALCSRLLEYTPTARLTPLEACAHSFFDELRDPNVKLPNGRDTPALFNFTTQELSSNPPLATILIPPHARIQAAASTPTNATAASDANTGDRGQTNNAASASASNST
Method in brief: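 Recombinant kinases, cloned, expressed and purified in-house. Radiometric ³³P-ATP assay with kinase at ~10-50 nM final and 1-5 µg peptide or protein substrate. Compound at 20 µM final, in duplicate. Reaction started by adding ATP, run 30 min at ambient temperature, then spotted on P81 phosphocellulose. Plates washed in 1% phosphoric acid and counted by scintillation. No-substrate blank subtracted. Result is mean % activity change versus DMSO control.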

DU-145 [9] = experiment: Growth inhibition of human DU145 cells at 10 uM after 48 hrs by sulforhodamine B assay relative to control; type: functional; details: DU-145, 48 h, read-out: GI; method in brief: as §1
CCRF-CEM [10] = experiment: Growth inhibition of human CCRF-CEM cells after 48 hrs by coulter counting analysis; type: functional; method in brief: as §3
RPMI-8226 = experiment: Growth inhibition of human RPMI8226 cells after 48 hrs by coulter counting analysis; type: functional; details: RPMI-8226, 48 h; method in brief: as §2
[11] = Growth inhibition of human EKVX cells after 48 hrs by coulter counting analysis; type: functional; method in brief: as §3
NCI-H322M = experiment: Growth inhibition of human NCI-H322M cells after 48 hrs by coulter counting analysis; type: functional; method in brief: as §2
COLO 205 = experiment: Growth inhibition of human COLO205 cells after 48 hrs by coulter counting analysis; type: functional; details: COLO 205, 48 h; method in brief: as §3
SF-268 = experiment: Growth inhibition of human SF268 cells after 48 hrs by coulter counting analysis; type: functional; details: SF-268, 48 h; method in brief: as §2
SNB-19 = experiment: Growth inhibition of human SNB19 cells after 48 hrs by coulter counting analysis; type: functional; details: SNB-19, 48 h; method in brief: as §2
[12] = Growth inhibition of human LOXIMVI cells after 48 hrs by coulter counting analysis; type: functional; details: LOX IMVI; method in brief: as §3
SK-MEL-28 = experiment: Growth inhibition of human SK-MEL-28 cells after 48 hrs by coulter counting analysis; type: functional; details: SK-MEL-28, 48 h; method in brief: as §2
[13] = Growth inhibition of human UACC257 cells after 48 hrs by coulter counting analysis; type: functional; details: UACC-257, 48 h; method in brief: as §4
[14] = Growth inhibition of human UACC62 cells after 48 hrs by coulter counting analysis; type: functional; details: UACC-62, 48 h; method in brief: as §4
[15] = Growth inhibition of human UO31 cells at 10 uM after 48 hrs by sulforhodamine B assay relative to control; type: functional; details: UO-31, 48 h, read-out: GI
Method in brief: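 NCI-60 primary single-dose screen at 10 µM with continuous 48 h exposure. Cell viability/growth read by sulforhodamine B protein staining. Reported as percent growth inhibition relative to untreated cells.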

MDA-MB-468 [16] = experiment: Growth inhibition of human MDA-MB-468 cells at 10 uM after 48 hrs by sulforhodamine B assay relative to control; type: functional; details: MDA-MB-468, 48 h, read-out: GI
Method in brief: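 NCI-60 primary screen at a single 10 µM dose. Continuous 48 h exposure, with growth or viability estimated by sulforhodamine B protein staining. Reported as percent growth inhibition of treated cells relative to untreated growth.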

| SMILES | inhibition of growth at 10 µM (CCRF-CEM [1]) [%] | inhibition of growth at 10 µM (HCT-116) [%] | GI50 [2] [µM] | GI50 (A498) [µM] | GI50 (SN12C) [µM] | GI50 (TK-10) [µM] | GI50 [3] [µM] | GI50 (PC-3) [µM] | GI50 (DU-145 [4]) [µM] | GI50 (MDA-MB-231) [µM] | GI50 [5] [µM] | GI50 (T47D) [µM] | GI50 (MDA-MB-468 [6]) [µM] | LC50 [7] [µM] | TGI [7] [µM] | inhibition [8] [%] | inhibition of growth at 10 µM (DU-145 [9]) [%] | GI50 (RPMI-8226) [µM] | GI50 [11] [µM] | GI50 (NCI-H322M) [µM] | also measured |
| --- | --- | --- | --- | --- | --- | --- | --- | --- | --- | --- | --- | --- | --- | --- | --- | --- | --- | --- | --- | --- | --- |
| C=CCc1c2c(c(OC)c3ccoc13)C(=O)/C(=C/c1ccccc1OC)O2 | 63 | 79 | 3.34 | 5.81 | 4.85 | 6.5 | 4.98 | 5.25 | 3.19 | 4.59 | 5.29 | 4.34 | 2.46 | 100 | 58.9 | 56 | 65 | 3.51 | 4.41 | 5.93 | GI50 (CCRF-CEM [10]): 3.44 µM; GI50 (COLO 205): 7.64 µM; GI50 (SF-268): 3.73 µM; GI50 (SNB-19): 5.83 µM; GI50 [12]: 3.13 µM; GI50 (SK-MEL-28): 5.21 µM; GI50 [13]: 6.41 µM; GI50 [14]: 4.14 µM |
| COc1c(C(=O)/C=C/c2ccccc2)c(O)cc2occc12 | 65 | 68 | 5.4 | 7.97 | 4.48 | 11.2 | 3.14 | 7.01 | 3.81 | 4.38 | 2.76 | 11.1 | 6.77 | 55 | 18.6 | 28 | 75 | 3.15 | 12.5 | 13.6 | inhibition of growth at 10 µM [15]: 60%; GI50 (COLO 205): 15.7 µM; GI50 (SF-268): 4.05 µM; GI50 (SNB-19): 7.33 µM; GI50 [12]: 1.69 µM; GI50 (SK-MEL-28): 7.03 µM; GI50 [13]: 7.01 µM; GI50 [14]: 4.15 µM |
| COc1ccccc1/C=C/C(=O)c1c(O)cc2occc2c1OC | 63 | 66 | > 100 | 46 | > 100 | 21.9 | > 100 | > 100 | 23.5 | 33.1 | 38.2 | 55.9 | 10.3 | 100 | 89.1 | 17 | 78 | 23.5 | 33.7 | > 100 | inhibition of growth at 10 µM (MDA-MB-468 [16]): 84%; GI50 (CCRF-CEM [10]): 9.72 µM; GI50 (COLO 205): > 100 µM; GI50 (SF-268): 22.2 µM; GI50 (SNB-19): 30.8 µM; GI50 [12]: 30.1 µM; GI50 (SK-MEL-28): > 100 µM; GI50 [13]: > 100 µM; GI50 [14]: 23.7 µM |
